Screens (PubChem BioAssay)
An excerpt weighted towards active compounds, which were near 3% of everything screened.
UCH37 inh – inhibitors of human deubiquitinating enzyme UCH37 | Q9Y5K5 | purified proteasome/UCH37, Ub-AMC cleavage fluorescence | inhibition, % (concentration not given with the values) | 330,000 tested, 0.33% active | AID 588478;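 active = mean inhibition over replicate wells above about 20%, limit read from the data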
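Assay system: Proteasome-bound UCH37. Buffer or medium: pH 7.4 Tris-HCl (50 mM) with ovalbumin, ATP-MgCl2, DTT. Incubation: 30 min preincubation with enzyme, 25 min cleavage at room temperature. Measured by: fluorescence, ex 355 nm, em 460 nm. Read-out basis: percent inhibition. Control set: wells without proteasome as full block, compound-free enzyme plus substrate as uninhibited.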
MEKK2mut PB1 HTS – signal of MEK5 binding to mutant human MEKK2 PB1 domain. bead flow cytometry, Alexa488-MEK5 binding to MEKK2 mutant. 290,000 tested, 0.35% active. percent response, % at 10 µM; in the data active = percent response above about 24%, passing the limit was not always enough
UBC13 inh – human UBC13 polyubiquitination inhibition | UBC13 polyubiquitin chain formation, TR-FRET | inhibition, % at 20 µM | 330,000 tested, 0.47% active; in the data active = inhibition above about 45%, passing the limit was not always enough
MEKK2 WT-MEK5 – raises or lowers MEK5 binding to wildtype human MEKK2 PB1 domain | bead flow cytometry, Alexa488-MEK5 binding to MEKK2 WT; actives lie on both sides | 290,000 tested, 1.1% active | binding response (% of control), % at 10 µM | AID 1531 | Q9Y2U5; in the data active = binding response below about 67% or above about 130%
MEKK3 PB1 HTS – MEKK3-MEK5 PB1 interaction, increase or decrease; Q99759; bead-based flow cytometry, Alexa488-MEK5 binding to MEKK3; actives lie on both sides; 0 = blocked by unlabeled MEK5, 100 = vehicle; binding response (% of control), % at 10 µM; 290,000 tested, 1.4% active; AID 1529;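 active = binding response more than 3 SD above or below the average of its plate-row segment, actives on both sides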;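 also: Alexa488 bead fluorescence after subtracting the streptavidin-only scavenger bead signal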
Target sequence (Q99759 whole entry, looked up): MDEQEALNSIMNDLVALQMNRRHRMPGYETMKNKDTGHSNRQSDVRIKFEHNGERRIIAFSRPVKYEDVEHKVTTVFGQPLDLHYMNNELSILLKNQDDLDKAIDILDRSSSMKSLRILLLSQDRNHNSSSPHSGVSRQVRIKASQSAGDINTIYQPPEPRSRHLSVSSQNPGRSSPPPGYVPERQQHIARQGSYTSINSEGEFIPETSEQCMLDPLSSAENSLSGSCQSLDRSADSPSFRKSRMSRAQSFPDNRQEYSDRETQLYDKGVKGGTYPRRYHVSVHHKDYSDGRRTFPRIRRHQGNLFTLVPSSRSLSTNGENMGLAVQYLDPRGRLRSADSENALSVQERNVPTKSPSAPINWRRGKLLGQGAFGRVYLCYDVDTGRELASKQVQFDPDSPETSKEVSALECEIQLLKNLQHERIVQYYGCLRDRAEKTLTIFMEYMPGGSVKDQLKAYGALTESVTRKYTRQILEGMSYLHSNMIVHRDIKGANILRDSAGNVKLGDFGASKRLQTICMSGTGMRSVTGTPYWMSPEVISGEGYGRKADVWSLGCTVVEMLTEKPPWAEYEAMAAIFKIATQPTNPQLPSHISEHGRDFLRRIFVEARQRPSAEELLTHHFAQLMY
Apaf1 inhib – blocks human Apaf-1 apoptosome activity | 330,000 tested, 0.71% active | inhibition, % at 20 µM | reconstituted apoptosome caspase-3 activity, DEVD-Rh110 fluorescence | O14727 | AID 489030; active = inhibition of at least 40% at 20 µM
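System – cell-free apoptosome with Apaf-1, procaspase-3 and caspase-9 · Buffer or medium – pH 7.5 Hepes buffer with CHAPS, BSA, DTT · Also added – cytochrome c with DEVD-Rh110 · Times – 30 min compound preincubation, 50 min activation, room temperature · Technique – Rh110 fluorescence intensity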
Apaf-1 inh conf – confirmation of Apaf-1 inhibitors | shares compounds with Apaf1 inhib | reconstituted apoptosome, caspase-3 DEVD-Rh110 fluorescence | inhibition, % at 20 µM | 1,800 tested, 25% active;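 active = mean inhibition of at least 40% at 20 µM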
Rh110 interf inh – Rh110 signal interference in Apaf-1 inhibitor counter-screen; activation (fluorescence interference), % at 20 µM; 1,800 tested, under 10 active; shares compounds with Apaf1 inhib; Rh110 fluorescence interference, quenched caspase reaction;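 active = signal rise of 40% or more at 20 µM, treated as a fluorescence artifact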
Apaf1 inh interf – shows fluorescence interference in the Apaf-1 inhibitor assay format; fluorescence interference counterscreen, Apaf-1 assay format; shares compounds with Apaf1 inhib; 460 tested, under 10 active; IC50, µM; call rule not given here
Each line names hits and unclear results; the compound was inactive in the other large screens (follow-up assays come after a bar, where shown).

O=C(O)CC1S/C(=N/N=C/c2ccc(-c3ccc(Cl)cc3[N+](=O)[O-])o2)NC1=O (stereo not given)	Apaf1 inhib 52 (no result: UCH37 inh) | Apaf-1 inh conf inactive | Rh110 interf inh inactive
Cc1cc(C)cc(NC(=S)N(CCN(C)C)Cc2cccs2)c1	none
CCN1CCN(C2=C(NS(=O)(=O)c3ccc(NC(C)=O)cc3)C(=O)c3ccccc3C2=O)CC1	Apaf1 inhib 74 | Apaf-1 inh conf inactive | Rh110 interf inh inactive
C(=Nn1cnnc1)c1ccc(N2CCOCC2)s1	none (no result: MEKK2mut PB1 HTS, UBC13 inh, MEKK2 WT-MEK5, MEKK3 PB1 HTS, Apaf1 inhib)
COc1ccc(C=NNC(=O)CNC(=O)C(c2ccccc2)c2ccccc2)cc1[N+](=O)[O-]	none (no result: MEKK2mut PB1 HTS, UBC13 inh, MEKK2 WT-MEK5, MEKK3 PB1 HTS, Apaf1 inhib)
Cc1ccc(C)c(S(=O)(=O)N2CCNCC2)c1	none
COC(=O)CSc1nnc(CNc2ccc(OC)cc2)n1C	none
CCn1cc(C(=O)OCC(=O)OC2CC(C)CCC2C(C)C)c(=O)c2ccc(C)nc21 (stereo not given)	Apaf1 inhib 48 | Apaf-1 inh conf inactive | Rh110 interf inh inactive
Cc1ccsc1C(=O)NC(C)c1ccccc1 (stereo not given)	none
CCN(CC)c1ccc(C(=O)OCC(=O)N(C(C)C)C(C)C)cc1	none
CC(=O)N(/N=C1\Sc2ccccc2C1=O)c1cccc(C)c1	Apaf1 inhib 86 (no result: UCH37 inh) | Apaf-1 inh conf 85 | Rh110 interf inh inactive | Apaf1 inh interf inactive
Cc1cc(C)c(C(=O)CSc2nnc(N)s2)c(C)c1	none
FC(F)(F)c1ccc(C2[C@H]3CN(Cc4ccc(-c5ccccc5)cc4)[C@H](c4ccccc4)C34CC2(c2ccccc2)C4)cc1 (stereo not given in full)	none
O=S(=O)(c1ccc(N2CCC(c3ccc(Cl)cc3)=N2)cc1)N(CCO)CCO	none
COc1ccccc1N1CCN(C(=O)CSc2nc3ccccc3c(=O)n2CC2CCCO2)CC1 (stereo not given)	none (no result: MEKK2mut PB1 HTS, MEKK2 WT-MEK5, MEKK3 PB1 HTS)
COCCn1c(N)c(C(=O)NCC2CCCO2)c2nc3ccccc3nc21 (stereo not given)	Apaf1 inhib 75 | Apaf-1 inh conf inactive | Rh110 interf inh inactive
CCOc1ccccc1C(=O)N(Cc1ccc(C)o1)C1CCS(=O)(=O)C1 (stereo not given)	none
Cc1ccc2[nH]c3c(c2c1)CN(C(=O)CN1CCCc2ccccc21)CC3	Apaf1 inhib 78 | Apaf-1 inh conf inactive | Rh110 interf inh inactive
COc1cc(C(=O)NCC(=O)NC(C)c2ccc(-n3ccnc3)cc2)cc(OC)c1OC (stereo not given)	none (no result: MEKK2mut PB1 HTS, MEKK2 WT-MEK5, MEKK3 PB1 HTS)
O=C(O)c1ccc2c3c(ncnc13)-c1ccccc1C2=O	Apaf1 inhib 44 (no result: MEKK2mut PB1 HTS, MEKK2 WT-MEK5, MEKK3 PB1 HTS) | Apaf-1 inh conf inactive | Rh110 interf inh inactive
N#Cc1ccc(C23CC4(C2)[C@H](CN(Cc2ccc(-c5ccccc5)cc2)[C@@H]4c2ccccc2)C3c2ccc(C(F)(F)F)cc2)cc1 (stereo not given in full)	Apaf1 inhib 45 | Apaf-1 inh conf inactive | Rh110 interf inh inactive
Cc1oc2c(c1C(=O)N1CCC(C)CC1)C(=O)c1ccccc1C2=O	Apaf1 inhib 42 | Apaf-1 inh conf inactive | Rh110 interf inh inactive
COc1ccc(CNC(=O)CSc2nnnn2-c2ccc(O)cc2)cc1	none
CC1CCN(CCCNC(=O)c2n[nH]c(=O)c3ccccc23)CC1	none
CN(Cc1ccncc1)C1CC(=O)N(c2ccc(F)cc2)C1=O (stereo not given)	none
CCO[C@@H]1OC(C(=O)N2CCN(Cc3ccc4c(c3)OCO4)CC2)=C[C@H](c2ccc(C(F)(F)F)cc2)[C@H]1CCCO	Apaf1 inhib 42 | Apaf-1 inh conf inactive | Rh110 interf inh inactive
CCC(C)[C@H]1CNC(=S)N1CCc1cccc2ccccc12 (stereo not given in full)	none
CCN1CCN(C2=C(NS(=O)(=O)c3ccc(C)cc3)C(=O)c3ccccc3C2=O)CC1	Apaf1 inhib 77 | Apaf-1 inh conf inactive | Rh110 interf inh inactive
C#CCN1C(=O)C(O)(CC(=O)c2ccc3c(c2)OCCO3)c2ccccc21 (stereo not given)	none
CC(=O)Nc1ccc(S(=O)(=O)NC2=C(N3CCN(C)CC3)C(=O)c3ccccc3C2=O)cc1	Apaf1 inhib 60 | Apaf-1 inh conf 46 | Rh110 interf inh inactive | Apaf1 inh interf inactive
CC(C)Cn1c(N)c(C(=O)NCC2CCCO2)c2nc3ccccc3nc21 (stereo not given)	Apaf1 inhib 65 | Apaf-1 inh conf inactive | Rh110 interf inh inactive
Cc1ccc(C(=O)c2c(C)oc3c2C(=O)C(=O)c2ccccc2-3)cc1	UCH37 inh 42, Apaf1 inhib 88 | Apaf-1 inh conf 73 | Rh110 interf inh inactive | Apaf1 inh interf inactive
O=c1c(-c2ccc(O)cc2O)coc2cc(O)cc(O)c12	none
CN1c2ccccc2C(C)(C)C12C=Nc1c(cc(N3CCOCC3)c3ccccc13)O2 (stereo not given)	Apaf1 inhib 69 (no result: UCH37 inh, MEKK2mut PB1 HTS, MEKK2 WT-MEK5, MEKK3 PB1 HTS) | Apaf-1 inh conf inactive | Rh110 interf inh inactive
COc1ccc(CCNC(=O)c2ccc3ccccc3n2)cc1	none
CN(Cc1ccccc1)C(=O)CN1C(=O)NC(C)(c2ccc(C(C)(C)C)cc2)C1=O (stereo not given)	Apaf1 inhib 42 | Apaf-1 inh conf inactive | Rh110 interf inh inactive
CC1CCN(CCCNC(=O)c2ccc(CS(=O)(=O)Cc3ccccc3F)o2)CC1	none (no result: UBC13 inh, Apaf1 inhib)
Cc1cccc(NC(=O)CSc2nc(C)c(Cc3ccccc3)c(=O)[nH]2)c1	none (no result: MEKK2mut PB1 HTS, MEKK2 WT-MEK5, MEKK3 PB1 HTS)
COc1cc(CNc2ccc(O)cc2)cc(Br)c1OCc1ccccc1F	Apaf1 inhib 96 | Apaf-1 inh conf inactive | Rh110 interf inh inactive
COc1cc(C(=O)NC(C)c2ccc(-n3ccnc3)cc2)cc(OC)c1C (stereo not given)	Apaf1 inhib 41 | Apaf-1 inh conf inactive | Rh110 interf inh inactive
CCC(CC)c1nnc(NC(=O)CN2C(=O)c3ccccc3C2=O)s1	Apaf1 inhib 87 | Apaf-1 inh conf inactive | Rh110 interf inh inactive
CCOc1ccc(C2CC(c3ccccc3C)n3ncnc3N2)cc1 (stereo not given)	none
Oc1ccccc1CNc1cccc2cccnc12	Apaf1 inhib 95 | Apaf-1 inh conf inactive | Rh110 interf inh inactive
